Fewer inactive variants are shown than the library holds.

The chains are these.
B1: tRNA (parent)
chain: GUUCCGUUGGCGUAAUGGUAACGCGUCUCCCUCCUAAGGAGAAGACUGCGGGUUCGAGUCCCGUACGGAACG

Variants of B1 are the subject of the data set. Nature of the data set: yeast fitness relative to wild type (ratio to wild type); higher = fitter; tRNA-Arg(CCU), competitive growth, 37 C, YPD. An outline of the steps:
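Genotype frequency changes were the basis for Darwinian fitness relative to wild type. The frequencies came from 100-nucleotide paired-end sequencing of gene amplicons from the start population and each end population of pooled yeast strains with tRNA-Arg(CCU) gene variants at the native locus. Competition ran in YPD at 37°C for 24 hours in six replicates, genotypes needed ≥ 100 starting reads, and estimates < 0.5 were set to 0.5.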
Consider U16A U28A C46G C49A A69U, for which the yeast fitness is at most 0.5.

On to U16C A40U U47A, for which the yeast fitness is 0.532.

Regarding U16C C55U A57C G58A, the yeast fitness stood at 0.593.

On to U16C C22G C62U, for which the yeast fitness came out at 0.716.

Take U16A C31A A65C: the yeast fitness is at most 0.5.

Turning to U16C C22A C31G C46A C49U U54C G68A, the yeast fitness was at most 0.5.

Consider U16A U28A U64C, for which the yeast fitness worked out at 0.568.

For the variant U16C C30U C62U, the yeast fitness turned out to be 0.645.

Regarding U16A U26C A70U, the yeast fitness was 0.558.

As for U16A G18C A20G C22U A65C, the yeast fitness was at most 0.5.

Regarding U16C C31G G41A G52C C60U C62G C66G, the yeast fitness was at most 0.5.

On to U16C C29G U53A U64C, for which the yeast fitness is at most 0.5.

With U16A G23C, the yeast fitness is 0.699.

Consider U16A G68A, for which the yeast fitness amounted to 1.08.

As for U16A G68U, the yeast fitness amounted to 0.837.

Regarding U16A C30G G50A A70G, the yeast fitness is at most 0.5.

On to U16A C24U C30G U35A C49A G67C, for which the yeast fitness is 0.751.

On to U16C A69C, for which the yeast fitness was determined as 0.889.

For U16C A21G A40G A57C, the yeast fitness is at most 0.5.

Take U16A G18C A36G G48C: the yeast fitness was at most 0.5.

As for U16A G23C U26A C29U A42U G48A, the yeast fitness came out at 0.557.

For U16C C30A G41C A45C C46G, the yeast fitness was at most 0.5.

For U16A G39A A42G C55A C62U, the yeast fitness is at most 0.5.

For the variant U16A C62G, the yeast fitness is 0.867.

For U16C C24G U28A, the yeast fitness was at most 0.5.

On to U16A C22U U28C U32C A42G C55G, for which the yeast fitness was at most 0.5.

In the case of U16C C49U A70U, the yeast fitness was 0.745.

As to U16C C49U A70G, the yeast fitness was 0.581.

With U16A C31A C33A U35C U47A, the yeast fitness was at most 0.5.

Regarding U16A G23C C29U C31G A57C, the yeast fitness is at most 0.5.

On to U16A C29G A42G C46G A65U, for which the yeast fitness is at most 0.5.

Consider U16C C29U A36U C66U G67A, for which the yeast fitness was at most 0.5.

For the variant U16C A43C U54A, the yeast fitness is at most 0.5.

On to U16A C29G G41C A45U, for which the yeast fitness is at most 0.5.

In the case of U16C, the yeast fitness is 1.01.

U16C C62G: the yeast fitness was determined as 0.717.

With U16A G25A U32C, the yeast fitness is 0.889.

For U16A C30U A40C, the yeast fitness was at most 0.5.

U16C C31U C33A C34G U35A G52A: the yeast fitness is at most 0.5.

Take U16C C30A A37U: the yeast fitness was at most 0.5.

In the case of U16C A43C, the yeast fitness was 1.01.

In the case of U16C C33A A40C, the yeast fitness is at most 0.5.

For the variant U16A C24U C34A C62A A65G, the yeast fitness is at most 0.5.

Regarding U16A G18C G39A G52A, the yeast fitness was at most 0.5.

U16C C27G C60G: the yeast fitness was 0.603.

On to U16A G25A U28A, for which the yeast fitness was at most 0.5.

With U16A C34U A57G C60A, the yeast fitness is at most 0.5.

Turning to U16A U54C C55G, the yeast fitness was at most 0.5.

As to U16A G23C U32C C33U, the yeast fitness was at most 0.5.

As for U16A C24G A43C G63A, the yeast fitness was at most 0.5.

Take U16A C34G: the yeast fitness was determined as 0.683.

On to U16A C31G A69U, for which the yeast fitness stood at 0.601.

For the variant U16C C49U A69U, the yeast fitness is 0.555.

As for U16C C33U A36C, the yeast fitness was found to be 0.589.

As for U16A U64C, the yeast fitness amounted to 0.929.

Consider U16A U28A, for which the yeast fitness stood at 0.636.

For the variant U16A C34A C60A, the yeast fitness was found to be 0.574.

Take U16C G17A C33U C49A C62G: the yeast fitness turned out to be 0.57.

Take U16A U47C C66U: the yeast fitness was determined as 0.893.

For U16A C55A G68A, the yeast fitness was at most 0.5.

With U16C A40U G50U, the yeast fitness is at most 0.5.

As for U16C A21C G41A, the yeast fitness is at most 0.5.

U16C C22U U47A C60G C62A: the yeast fitness was at most 0.5.

As for U16A G39A C46G, the yeast fitness is 0.695.

In the case of U16C A45U C49U G51A A57C C60G, the yeast fitness was at most 0.5.

For U16C C30U C34G G39A, the yeast fitness was at most 0.5.

With U16C C22U G25A C31G G52A, the yeast fitness was found to be 0.589.

Regarding U16A U28G U47G U54A, the yeast fitness was 0.56.

For U16C C49A G63A, the yeast fitness was at most 0.5.

As to U16C C29A, the yeast fitness was determined as 0.629.

Regarding U16C C29U, the yeast fitness is 0.738.

For the variant U16A C24U C55U, the yeast fitness stood at 0.913.

Consider U16C C61G, for which the yeast fitness was found to be 0.63.

For U16A C30G G44C C61A, the yeast fitness was at most 0.5.

In the case of U16A C46U G68C, the yeast fitness was determined as 0.651.

As to U16A G23A C29U C34G, the yeast fitness came to 0.734.

Consider U16C C22U C24U C29U C60U, for which the yeast fitness was 0.551.

Regarding U16A U47A, the yeast fitness is 0.825.

Take U16A G39A A42G C55A C62A C66U: the yeast fitness came out at 0.528.

Turning to U16A C30G G44C, the yeast fitness is at most 0.5.

Regarding U16C A20C, the yeast fitness was 0.995.

For the variant U16C A20G, the yeast fitness was found to be 0.976.

For the variant U16C A20U, the yeast fitness amounted to 0.889.

U16C C33U G63C: the yeast fitness was 0.508.

Consider U16C A43U G51C A57C C60G G67A, for which the yeast fitness is at most 0.5.

As to U16C C34A G41A, the yeast fitness is at most 0.5.

With U16A U59A C62U, the yeast fitness was at most 0.5.

U16A G68A A70C: the yeast fitness was 0.606.

As to U16A C34U U47C A57U, the yeast fitness was at most 0.5.

As for U16A U28A C60G C61A G63A, the yeast fitness was at most 0.5.

Consider U16C C22U C24U C29U, for which the yeast fitness is at most 0.5.

Consider U16C C24G, for which the yeast fitness worked out at 0.64.

On to U16A C30A A43C, for which the yeast fitness stood at 1.04.

As to U16C C30G C61U G68A, the yeast fitness was at most 0.5.

On to U16A G67C, for which the yeast fitness was found to be 0.769.

In the case of U16C A36C A37U, the yeast fitness was at most 0.5.

With U16A C30U A42U, the yeast fitness came to 0.618.

As to U16C A65G, the yeast fitness is 0.95.

On to U16C A65C, for which the yeast fitness was 0.955.

U16C A65U: the yeast fitness worked out at 0.965.

For U16A U28A C49G, the yeast fitness was at most 0.5.

For U16A U28A C49A, the yeast fitness is at most 0.5.

U16A C31A C34G: the yeast fitness is at most 0.5.

As for U16A C27G C49A A69G, the yeast fitness amounted to 0.532.

Turning to U16A G25C C46G, the yeast fitness worked out at 1.07.

U16A U47C G63A: the yeast fitness is 0.869.

Turning to U16C A21G A40C A42U C46U C49U G51A A70G, the yeast fitness was at most 0.5.

Turning to U16C A40U A57C, the yeast fitness is at most 0.5.

Regarding U16C A36G G50A, the yeast fitness is 0.594.

On to U16A G38C, for which the yeast fitness was 0.749.

For the variant U16C C60U, the yeast fitness turned out to be 0.79.

For U16C A43C U54A C55U C60U G68A, the yeast fitness is at most 0.5.

On to U16C A20C C27U, for which the yeast fitness is 0.662.

On to U16A C46U C55A, for which the yeast fitness was at most 0.5.

In the case of U16A G18A C31U C66U, the yeast fitness is at most 0.5.

In the case of U16A C30U A40C G48C G67C, the yeast fitness was at most 0.5.

Regarding U16A U28A C62U, the yeast fitness was at most 0.5.

Take U16A G50A: the yeast fitness was 0.899.

As for U16C C27U A42G G67A, the yeast fitness was at most 0.5.

Take U16A C30G: the yeast fitness was found to be 0.567.

As for U16A C30U, the yeast fitness turned out to be 0.817.

U16A C30A: the yeast fitness was 0.912.

As for U16A C27U C49U, the yeast fitness was 0.61.

With U16A U32C A37U C49G, the yeast fitness was found to be 0.516.

With U16C C22U G68C, the yeast fitness was at most 0.5.

Consider U16A C29G C46U C49U U59G A65U G68A, for which the yeast fitness came out at 0.537.

U16A G48A C61U: the yeast fitness turned out to be 0.706.

Turning to U16A C66A, the yeast fitness amounted to 0.653.

Turning to U16A G56A A69C, the yeast fitness was 0.753.

With U16A C29U A45G C46U A69U, the yeast fitness was at most 0.5.

Regarding U16C C49G C55G C60A C62A G68A A69U, the yeast fitness was at most 0.5.

Regarding U16A U19G C33U A40C G41A A43C C60U C61G, the yeast fitness is at most 0.5.

For the variant U16A G18U C29G C30G C46G, the yeast fitness was at most 0.5.

With U16A C61G C66G, the yeast fitness was at most 0.5.

As for U16A U28C A69C, the yeast fitness amounted to 0.758.

With U16C C55A G67A A70G, the yeast fitness was at most 0.5.

Regarding U16C A20U G25C C60A, the yeast fitness is at most 0.5.

For the variant U16C A40U G67A, the yeast fitness was determined as 0.536.

As for U16A C33U G38C, the yeast fitness is 0.625.

On to U16A G18C A20G C22U G58C C61A, for which the yeast fitness is at most 0.5.

As for U16A G63C A65G, the yeast fitness is at most 0.5.

As for U16A G17A C22G C49U C61U G68C, the yeast fitness was at most 0.5.

Regarding U16C C34A A37G U59A, the yeast fitness was at most 0.5.

Consider U16A C33G G58A G68C, for which the yeast fitness is at most 0.5.

U16C C33U G58A: the yeast fitness is at most 0.5.

Turning to U16A G18A C31U A69C, the yeast fitness is at most 0.5.

Regarding U16A G38A A65G C66G, the yeast fitness was at most 0.5.

Consider U16A G48C C66U, for which the yeast fitness was 0.705.

In the case of U16A G23C C29U C31G U47A, the yeast fitness was at most 0.5.

As for U16A G41C, the yeast fitness is 0.668.

U16A C30U G56C: the yeast fitness is at most 0.5.

As to U16C A37C G67A, the yeast fitness turned out to be 0.553.

As for U16A C31A C33G G38A, the yeast fitness was at most 0.5.

Turning to U16A G58A, the yeast fitness came to 0.859.

As to U16C C24G U32A A69C, the yeast fitness was at most 0.5.

Turning to U16A C34A A40U G44A G63A, the yeast fitness was at most 0.5.

As to U16C A37C C55G A69U, the yeast fitness is at most 0.5.

Take U16A U28C C33G A36U: the yeast fitness was at most 0.5.

Regarding U16A U19A A45G, the yeast fitness was determined as 0.652.

As for U16C C29G C49U, the yeast fitness was found to be 0.535.

Turning to U16A C24U G44C, the yeast fitness amounted to 0.6.

With U16A U19C C33G A43G U54A, the yeast fitness is at most 0.5.

As for U16A C31A A69C, the yeast fitness was determined as 0.633.

On to U16A C55A C61A, for which the yeast fitness was at most 0.5.

In the case of U16A G39A C60G A70G, the yeast fitness is at most 0.5.

Take U16C C55U G67A: the yeast fitness stood at 0.528.

With U16A C30G A37C G68C, the yeast fitness is at most 0.5.
